Tests used:
Plasmodium falciparum = test: In vitro inhibitory activity against chloroquine-resistant Plasmodium falciparum NF54-R in blood; type: functional, organism-based
MRC5 = test: In vitro inhibitory activity on MRC5 fibroblast tissue cultures inoculated with virulent RH strain of Toxoplasma gondii; type: functional, cell-based; settings: Homo sapiens
Summary of the method: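 Confluent MRC5 fibroblast monolayers inoculated with 2000 fresh RH tachyzoites; compounds added at various concentrations after 4 h, then 72 h further incubation. Eight uninfected and eight drug-free control wells per plate. Cold-methanol-fixed cultures assayed by ELISA with peroxidase-labelled anti-SAG-1 monoclonal antibody, read at 405 nm against uninfected blank. IC50 from linear regression of OD versus log concentration.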

Plasmodium yoelii yoelii = test: In vitro inhibitory activity against hepatic stages of Plasmodium yoelii yoelii 265 BY; type: functional, organism-based

Structure (SMILES)	IC50 (Plasmodium falciparum)	IC50 (MRC5)	IC50 (Plasmodium yoelii yoelii)
COc1c(N2CCNC(C)C2)c(F)cc2c(=O)c(C(=O)O)cn(C3CC3)c12 (stereo not drawn) [GATIFLOXACIN]	29 µM	12.7 µM	–
N[C@@H]1[C@H]2CN(c3nc4c(cc3F)c(=O)c(C(=O)O)cn4-c3ccc(F)cc3F)C[C@@H]12 [TROVAFLOXACIN]	22 µM	0.96 µM	74 µM
COc1c(N2C[C@@H]3CCCN[C@@H]3C2)c(F)cc2c(=O)c(C(=O)O)cn(C3CC3)c12 [MOXIFLOXACIN]	45 µM	10.9 µM	–
N[C@@H]1[C@H]2CN(c3nc4c(cc3F)c(=O)c(C(=O)O)cn4C3CC3)C[C@@H]12 [TROVAFLOXACIN4]	–	1.68 µM	–
